Here are results for 23 compounds from ChEMBL document CHEMBL1157554, “Biomimetic synthesis and anti-HIV activity of dimeric phloroglucinols” (Bioorg Med Chem, 2010).

Data set [1] deals with Human immunodeficiency virus 1. As to the kind of experiment: Antiviral activity against HIV1 NL4-3 infected in GFP expressing human CEM cells assessed as inhibition of viral p24 antigen production at non-toxic concentration after 7 days postinfection by ELISA. The data set is classed as functional, CCRF-CEM. The essentials:
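CEM-GFP reporter T cells infected with HIV-1 NL4.3 at MOI 0.05 and cultured with samples at the highest non-toxic concentration. Virus production was measured in culture supernatant on day 7 post-infection by p24 antigen capture ELISA.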
In general terms: ELISA stands for enzyme-linked immunosorbent assay.

The nature of data set [2]: Cytotoxicity against GFP expressing human CEM cells assessed as maximal non-toxic concentration after 48 to 72 hrs by MTT assay. The data set is classed as cell-based, CCRF-CEM. The essentials:
(§1)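 MTT assay on uninfected CEM-GFP cells seeded at 2 × 10⁴ cells/well. Samples were added at various concentrations, with untreated or vehicle-treated controls, and incubated 48–72 h. Formazan was solubilized and absorbance read at 540 nm. Non-toxic concentrations were carried into antiviral screening. CC50 was from triplicate determinations.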

Data set [3] can be described thus: Cytotoxicity against GFP expressing human CEM cells after 48 to 72 hrs by MTT assay. The format is cell-based, CCRF-CEM. The essentials:
as §1

In data set [4] the target is Human immunodeficiency virus type 1 reverse transcriptase (Human immunodeficiency virus 1) (UniProt Q72547). As to the kind of experiment: Inhibition of HIV1 reverse transcriptase at 20 ug/mL by EIA.
Data set [5] concerns Human immunodeficiency virus 1. The experiment in a line: Antiviral activity against HIV1 NL4-3 infected in GFP expressing human CEM cells assessed as inhibition of viral infection measured after 9 days postinfection by microfluorometry. The format is functional, organism-based. Particulars: Human immunodeficiency virus 1, NL4-3, CCRF-CEM, 216 h. The essentials: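 CEM-GFP human CD4+ T cells, which carry an integrated LTR-driven GFP reporter, infected with HIV-1 NL4.3 at MOI 0.05. Cells were incubated with samples for up to 9 days post-infection. Infection was followed by GFP fluorescence microscopy, and screening inhibition was quantified by GFP microfluorometry. IC50 is the concentration giving 50% inhibition of infected cells (n = 3).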

In data set [6] the target is Human immunodeficiency virus type 1 reverse transcriptase (Human immunodeficiency virus 1, UniProt Q72547). As to the kind of experiment: Inhibition of HIV1 reverse transcriptase by EIA.
Data set [7] has as its system Human immunodeficiency virus. The experiment in a line: Inhibition of HIV reverse transcriptase at 25 ug/mL.

As for `CC(C)C(=O)c1c(O)c(Cc2c(O)c(C(=O)C(C)C)c(O)c(C(=O)C(C)C)c2O)c(O)c(C(=O)C(C)C)c1O`, the “inhibition (INH)” value in data set [1] stood at 0%. Besides, in data set [2], the MNTC was 0.09 µM.
As to `CC(=O)c1c(O)c(C(C)=O)c(O)c(C(c2ccco2)c2c(O)c(C(C)=O)c(O)c(C(C)=O)c2O)c1O`, the midpoint of cytotoxicity in data set [3], the CC50, lay at 61.2 µM. The “inhibition (INH)” value in data set [1] came to 73%. In data set [4], the inhibition – broadly, the drop in the measured response relative to a control, in per cent – stood at 16.2%. Further, the 50% inhibitory concentration (IC50) (in general, the midpoint of a concentration-inhibition curve) in data set [5] turned out to be 6.75 µM. In data set [2], the MNTC turned out to be 15.1 µM.
Take `CC(C)CC(=O)c1c(O)c(C(=O)CC(C)C)c(O)c(C(c2ccccn2)c2c(O)c(C(=O)CC(C)C)c(O)c(C(=O)CC(C)C)c2O)c1O`: in data set [3], the CC50 (in general, the concentration at which the toxic effect on the cells reaches its halfway point) was 38.1 µM. Besides, the “inhibition (INH)” value in data set [1] stood at 64.7%. In addition, the inhibition in data set [4] stood at 0%. In data set [5], the IC50 is 3.37 µM. Also, the MNTC in data set [2] was 7.39 µM.
`CCC(c1c(O)c(C(C)=O)c(O)c(C(C)=O)c1O)c1c(O)c(C(C)=O)c(O)c(C(C)=O)c1O`: the “inhibition (INH)” value in data set [1] came out at 17.5%. Also, the MNTC in data set [2] was found to be 2.17 µM.
In the case of `CC(C)CC(=O)c1c(O)c(Cc2c(O)c(C(=O)CC(C)C)c(O)c(C(=O)CC(C)C)c2O)c(O)c(C(=O)CC(C)C)c1O`, the “inhibition (INH)” value in data set [1] is 0%. For the same compound, the MNTC in data set [2] came to 0.17 µM.
`CC(=O)c1c(O)c(C(C)=O)c(O)c(C(c2ccc(N(C)C)cc2)c2c(O)c(C(C)=O)c(O)c(C(C)=O)c2O)c1O` had a CC50 in data set [3] of 22.1 µM. Also, the “inhibition (INH)” value in data set [1] amounted to 60.6%. For the same compound, the inhibition in data set [4] was 13.4%. Besides, the IC50 in data set [5] was determined as 6.06 µM. In addition, the MNTC in data set [2] came out at 9.07 µM.
As to `CC(=O)c1c(O)c(C(C)=O)c(O)c(C(CCc2ccccc2)c2c(O)c(C(C)=O)c(O)c(C(C)=O)c2O)c1O`, the “inhibition (INH)” value in data set [1] is listed as 16%. Besides, the MNTC in data set [2] came to 1.87 µM.
Compound `CC(C)CC(=O)c1c(O)c(C(=O)CC(C)C)c(O)c(C(c2ccccc2)c2c(O)c(C(=O)CC(C)C)c(O)c(C(=O)CC(C)C)c2O)c1O` had a half-maximal cytotoxic concentration (CC50) in data set [3] of 3.15 µM. The “inhibition (INH)” value in data set [1] is given as 66.5%. Besides, in data set [4], the inhibition came out at 4.61%. Further, in data set [5], the IC50 stood at 0.28 µM. The MNTC in data set [2] is 0.74 µM.
For `CC(=O)c1c(O)c(C(C)=O)c(O)c(C(c2ccc(O)cc2)c2c(O)c(C(C)=O)c(O)c(C(C)=O)c2O)c1O`, in data set [1], the “inhibition (INH)” value is 56%. For the same compound, the MNTC in data set [2] is 14.3 µM.
For the compound `CC(=O)c1c(O)c(C(C)=O)c(O)c(C(c2c(O)c(C(C)=O)c(O)c(C(C)=O)c2O)C2CCCCC2)c1O`, the cytotoxic concentration (CC50) in data set [3] amounted to 58.9 µM. Besides, the “inhibition (INH)” value in data set [1] was found to be 78.5%. Also, the inhibition in data set [4] amounted to 0%. For the same compound, the IC50 in data set [5] stood at 4.09 µM. In addition, the MNTC in data set [2] worked out at 9.73 µM.
Turning to `CC(=O)c1c(O)c(C(C)=O)c(O)c(C(c2c(O)c(C(C)=O)c(O)c(C(C)=O)c2O)c2ccnc3ccccc23)c1O`, in data set [6], the EC50 (usually the concentration needed to bring the measured effect to its halfway point) came out at 470 nM. In data set [3], this compound came in with a CC50 of 93.4 µM. The “inhibition (INH)” value in data set [1] is 71.1%. Further, the inhibition in data set [4] stood at 80.5%. The IC50 in data set [5] turned out to be 18.6 µM. Further, in data set [2], the MNTC is 35.8 µM.
In the case of `CC(C)CC(=O)c1c(O)c(C(=O)CC(C)C)c(O)c(C(c2ccc3c(c2)OCO3)c2c(O)c(C(=O)CC(C)C)c(O)c(C(=O)CC(C)C)c2O)c1O`, the “inhibition (INH)” value in data set [1] is 13.9%. Moreover, in data set [2], the MNTC worked out at 2.77 µM.
In data set [6], `CC(C)CC(=O)c1c(O)c(C(=O)CC(C)C)c(O)c(C(c2ccc(OCc3ccccc3)cc2)c2c(O)c(C(=O)CC(C)C)c(O)c(C(=O)CC(C)C)c2O)c1O` had an EC50 of 1040 nM. Also, half-maximal cytotoxicity in data set [3] (CC50) was put at 24 µM. Further, the “inhibition (INH)” value in data set [1] was determined as 70%. Besides, the inhibition in data set [4] is 87.8%. The IC50 in data set [5] is 2.71 µM. In data set [2], the MNTC was 5.75 µM.
In data set [7], `COc1c(C)c(O)c(C(C)=O)c(O)c1Cc1c(O)c(CC=C(C)C)c(O)c(C(C)=O)c1O` had an inhibition of 90%.
Consider `CC(C)CC(=O)c1c(O)c(C=O)c(O)c(C(c2ccc(OCc3ccccc3)cc2)c2c(O)c(C=O)c(O)c(C(=O)CC(C)C)c2O)c1O`, for which the “inhibition (INH)” value in data set [1] is 0%. Further, in data set [2], the MNTC was found to be 7.46 µM.
In the case of `CC(C)CC(=O)c1c(O)c(C(=O)CC(C)C)c(O)c(C(CCc2ccccc2)c2c(O)c(C(=O)CC(C)C)c(O)c(C(=O)CC(C)C)c2O)c1O`, the “inhibition (INH)” value in data set [1] is given as 15%. Also, in data set [2], the MNTC was 0.71 µM.
The matching figures for `CC(C)CC(=O)c1c(O)c(C(=O)CC(C)C)c(O)c(C(c2ccco2)c2c(O)c(C(=O)CC(C)C)c(O)c(C(=O)CC(C)C)c2O)c1O`: 56.8% and 3.75 µM.
The compound `Cc1cn([C@H]2C[C@H](N=[N+]=[N-])[C@@H](CO)O2)c(=O)[nH]c1=O` [ZIDOVUDINE] had a CC50 in data set [3] of 24.1 µM. Moreover, the “inhibition (INH)” value in data set [1] was 89.75%. Besides, in data set [2], the MNTC worked out at 5 µM.
As for `CC(=O)c1c(O)c(Cc2c(O)c(C(C)=O)c(O)c(C(C)=O)c2O)c(O)c(C(C)=O)c1O`, in data set [1], the “inhibition (INH)” value worked out at 0%. Also, the MNTC in data set [2] was 0.23 µM.
`CC(C)CC(=O)c1c(O)c(C=O)c(O)c(Cc2c(O)c(C=O)c(O)c(C(=O)CC(C)C)c2O)c1O`: the “inhibition (INH)” value in data set [1] turned out to be 0%. Also, in data set [2], the MNTC is 4.1 µM.
As for `CC(C)CC(=O)c1c(O)c(C(=O)CC(C)C)c(O)c(C(c2c(O)c(C(=O)CC(C)C)c(O)c(C(=O)CC(C)C)c2O)c2ccnc3ccccc23)c1O`, the “inhibition (INH)” value in data set [1] stood at 30.1%. Moreover, the MNTC in data set [2] turned out to be 3.44 µM.
The like results for `CC(C)CC(=O)c1c(O)c(C=O)c(O)c(C(c2ccccn2)c2c(O)c(C=O)c(O)c(C(=O)CC(C)C)c2O)c1O` were, in that order, 26.9% and 15.9 µM.
Consider `CC(C)CC(=O)c1c(O)c(C(=O)CC(C)C)c(O)c(C(c2ccc(O)cc2)c2c(O)c(C(=O)CC(C)C)c(O)c(C(=O)CC(C)C)c2O)c1O`, for which, in data set [1], the “inhibition (INH)” value is reported as 15.6%. For the same compound, the MNTC in data set [2] amounted to 1.45 µM.
